{
  "source": "ChEMBL document CHEMBL4376814",
  "about": "“Novel cyclin-dependent kinase 9 (CDK9) inhibitor with suppression of cancer stemness activity against non-small-cell lung cancer” (Eur J Med Chem, 2019)",
  "key": {"A549": {"system": "A549", "assay": "Induction of apoptosis in human A549 cells assessed as early apoptotic cells at 0.25 uM after 48 hrs by AnnexinV-FITC/PI staining-based flow cytometric analysis (reference value: 2.91%)", "type": "functional"}, "NCI-H1299 [1]": {"system": "NCI-H1299", "assay": "Induction of apoptosis in human H1299 cells assessed as late apoptotic cells at 1 uM after 48 hrs by AnnexinV-FITC/PI staining-based flow cytometric analysis (reference value: 1.77%)", "type": "functional"}, "NCI-H1299 [2]": {"system": "NCI-H1299", "assay": "Antitumour activity against human H1299 cells xenografted in po dosed Balb/c mouse assessed as inhibition of tumour growth after 21 days by digital caliper method", "type": "functional, organism-based", "method_in_brief": "(§1)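 Female nude mice, 6-8 weeks old, injected subcutaneously with 1×10^6 H1299 cells (100 µL of a 1×10^7/mL suspension in serum-free medium). At 100-120 mm3, randomized into groups of 5. Dosed orally each day for 21 days with drug dissolved in DMSO, or with vehicle. Caliper measurements and body weight taken every other day. Volume = short²×long×0.5. Growth inhibition based on change in volume relative to vehicle. Tumours weighed at the end.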"}, "NCI-H1299 [3]": {"system": "NCI-H1299", "assay": "Antitumour activity against human H1299 cells xenografted in Balb/c mouse assessed as reduction in tumour size at 20 to 80 mg/kg, po after 21 days by digital caliper method", "type": "functional, organism-based", "method_in_brief": "as §1"}, "[4]": {"target": "Calcium/calmodulin-dependent protein kinase type II subunit alpha (Homo sapiens) (UniProt Q9UQM7)", "assay": "Inhibition of full-length recombinant human CaMK2 alpha at 1 uM using KKLNRTLSFAEPG as substrate measured after 40 mins in presence of [gamma33P]ATP by scintillation counting method relative to control", "method_in_brief": "(§2)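 Percent inhibition of kinase activity at a single compound concentration, measured by the outsourced Eurofins KinaseProfiler panel. Values are the mean of two independent experiments.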"}, "[5]": {"target": "Myosin-IIIb (Homo sapiens) (UniProt Q8WXR4)", "sequence (Q8WXR4 whole entry, the tested form may be a part)": "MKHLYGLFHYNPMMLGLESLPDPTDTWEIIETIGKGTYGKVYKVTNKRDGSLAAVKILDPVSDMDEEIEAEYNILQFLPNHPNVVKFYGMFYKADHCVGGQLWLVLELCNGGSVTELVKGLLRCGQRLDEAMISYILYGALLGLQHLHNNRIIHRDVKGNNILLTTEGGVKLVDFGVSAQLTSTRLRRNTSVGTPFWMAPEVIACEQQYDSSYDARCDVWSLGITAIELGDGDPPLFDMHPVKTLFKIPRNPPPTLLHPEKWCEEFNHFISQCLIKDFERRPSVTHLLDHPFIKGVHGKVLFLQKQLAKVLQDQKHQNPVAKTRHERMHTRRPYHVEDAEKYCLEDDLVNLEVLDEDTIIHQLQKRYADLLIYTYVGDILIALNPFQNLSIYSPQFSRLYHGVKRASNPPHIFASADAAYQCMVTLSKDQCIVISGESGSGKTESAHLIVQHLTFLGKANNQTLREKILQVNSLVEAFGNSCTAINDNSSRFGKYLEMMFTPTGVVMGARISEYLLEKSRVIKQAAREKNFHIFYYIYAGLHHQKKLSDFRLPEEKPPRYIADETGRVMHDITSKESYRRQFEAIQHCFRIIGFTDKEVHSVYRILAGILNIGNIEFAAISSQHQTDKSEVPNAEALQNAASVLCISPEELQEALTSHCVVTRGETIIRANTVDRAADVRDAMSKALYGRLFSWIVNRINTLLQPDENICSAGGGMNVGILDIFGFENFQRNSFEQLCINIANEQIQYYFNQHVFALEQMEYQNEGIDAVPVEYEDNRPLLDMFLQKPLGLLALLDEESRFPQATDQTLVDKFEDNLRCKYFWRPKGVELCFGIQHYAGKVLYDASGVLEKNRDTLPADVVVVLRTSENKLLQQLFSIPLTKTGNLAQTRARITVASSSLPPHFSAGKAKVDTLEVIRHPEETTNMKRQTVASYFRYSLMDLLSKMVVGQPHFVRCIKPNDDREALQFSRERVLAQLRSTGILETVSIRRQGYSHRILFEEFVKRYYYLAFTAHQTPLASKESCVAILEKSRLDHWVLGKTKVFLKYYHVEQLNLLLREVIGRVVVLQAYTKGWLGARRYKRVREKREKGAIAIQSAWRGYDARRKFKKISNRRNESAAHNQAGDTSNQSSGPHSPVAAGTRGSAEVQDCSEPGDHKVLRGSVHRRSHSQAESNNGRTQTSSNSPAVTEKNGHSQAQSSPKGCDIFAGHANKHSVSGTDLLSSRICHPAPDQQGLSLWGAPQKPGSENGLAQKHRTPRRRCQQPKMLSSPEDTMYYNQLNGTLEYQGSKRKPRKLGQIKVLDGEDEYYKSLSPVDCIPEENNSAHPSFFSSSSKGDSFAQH", "assay": "Inhibition of recombinant human MYO3B (1 to 326 residues) at 1 uM using RLGRDKYKTLRQIRQ as substrate measured after 40 mins in presence of [gamma33P]ATP by scintillation counting method relative to control"}, "[6]": {"target": "Cyclin-dependent kinase 5/CDK5 activator 1 (Homo sapiens) (UniProt Q00535+Q15078)", "sequence (Q00535 whole entry)": "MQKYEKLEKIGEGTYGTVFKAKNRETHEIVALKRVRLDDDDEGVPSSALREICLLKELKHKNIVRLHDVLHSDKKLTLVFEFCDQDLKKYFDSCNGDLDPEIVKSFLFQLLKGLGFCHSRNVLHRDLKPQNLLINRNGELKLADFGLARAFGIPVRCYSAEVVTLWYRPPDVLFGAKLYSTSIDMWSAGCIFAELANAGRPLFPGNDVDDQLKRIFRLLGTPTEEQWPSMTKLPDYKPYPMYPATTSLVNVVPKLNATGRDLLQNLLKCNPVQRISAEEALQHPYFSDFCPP", "sequence (Q15078 99-307 partner limits assumed)": "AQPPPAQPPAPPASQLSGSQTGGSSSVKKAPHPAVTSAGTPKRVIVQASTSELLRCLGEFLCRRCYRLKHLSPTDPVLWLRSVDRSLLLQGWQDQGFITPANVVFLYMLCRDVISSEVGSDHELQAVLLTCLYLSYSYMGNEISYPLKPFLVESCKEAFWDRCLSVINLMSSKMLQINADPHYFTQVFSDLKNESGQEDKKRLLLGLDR", "assay": "Inhibition of recombinant full-length human CDK5/p25 at 1 uM using Histone H1 as substrate measured after 40 mins in presence of [gamma33P]ATP by scintillation counting method relative to control", "type": "protein-complex assay"}, "[7]": {"target": "Dual specificity protein kinase CLK1 (Homo sapiens) (UniProt P49759)", "assay": "Inhibition of recombinant human CLK1 (130 to end residues) at 1 uM using ERMRPRKRQGSVRRRV as substrate measured after 40 mins in presence of [gamma33P]ATP by scintillation counting method relative to control"}, "[8]": {"target": "Serine/threonine-protein kinase MARK2 (Homo sapiens) (UniProt Q7KZI7)", "sequence (Q7KZI7 whole entry)": "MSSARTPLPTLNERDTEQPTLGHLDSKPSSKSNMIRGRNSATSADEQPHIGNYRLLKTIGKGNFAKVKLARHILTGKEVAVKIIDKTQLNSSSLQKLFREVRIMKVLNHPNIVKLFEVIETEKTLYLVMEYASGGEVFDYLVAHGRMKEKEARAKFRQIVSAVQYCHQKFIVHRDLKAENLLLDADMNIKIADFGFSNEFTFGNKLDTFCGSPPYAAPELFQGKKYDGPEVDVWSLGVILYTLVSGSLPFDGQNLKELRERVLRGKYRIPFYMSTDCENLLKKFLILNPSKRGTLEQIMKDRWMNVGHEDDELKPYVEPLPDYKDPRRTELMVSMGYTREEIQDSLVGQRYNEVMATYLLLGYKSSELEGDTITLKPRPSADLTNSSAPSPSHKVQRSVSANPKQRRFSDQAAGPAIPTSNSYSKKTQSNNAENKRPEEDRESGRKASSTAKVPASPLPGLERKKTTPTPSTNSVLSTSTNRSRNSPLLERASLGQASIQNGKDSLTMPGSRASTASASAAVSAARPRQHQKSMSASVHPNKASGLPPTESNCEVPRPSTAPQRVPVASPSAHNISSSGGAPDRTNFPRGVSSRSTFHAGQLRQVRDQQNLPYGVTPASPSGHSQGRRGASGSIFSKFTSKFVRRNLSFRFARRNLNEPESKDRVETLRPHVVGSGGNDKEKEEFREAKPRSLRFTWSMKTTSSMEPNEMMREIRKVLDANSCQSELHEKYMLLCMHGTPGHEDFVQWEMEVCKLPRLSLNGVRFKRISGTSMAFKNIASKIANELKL", "assay": "Inhibition of recombinant full-length human PAR1Balpha at 1 uM using KKKVSRSGLYRSPSMPENLNRPR as substrate measured after 40 mins in presence of [gamma33P]ATP by scintillation counting method relative to control"}, "[9]": {"system": "Platelet-derived growth factor receptor alpha (Homo sapiens), P16234 [V561D]", "assay": "Inhibition of recombinant human PDGFRalpha (550 to end residues) V561D mutant at 1 uM using GGMEDIYFEFMGGKKK as substrate measured after 40 mins in presence of [gamma33P]ATP by scintillation counting method relative to control"}, "[10]": {"target": "Platelet-derived growth factor receptor beta (Homo sapiens) (UniProt P09619)", "sequence (P09619 whole entry)": "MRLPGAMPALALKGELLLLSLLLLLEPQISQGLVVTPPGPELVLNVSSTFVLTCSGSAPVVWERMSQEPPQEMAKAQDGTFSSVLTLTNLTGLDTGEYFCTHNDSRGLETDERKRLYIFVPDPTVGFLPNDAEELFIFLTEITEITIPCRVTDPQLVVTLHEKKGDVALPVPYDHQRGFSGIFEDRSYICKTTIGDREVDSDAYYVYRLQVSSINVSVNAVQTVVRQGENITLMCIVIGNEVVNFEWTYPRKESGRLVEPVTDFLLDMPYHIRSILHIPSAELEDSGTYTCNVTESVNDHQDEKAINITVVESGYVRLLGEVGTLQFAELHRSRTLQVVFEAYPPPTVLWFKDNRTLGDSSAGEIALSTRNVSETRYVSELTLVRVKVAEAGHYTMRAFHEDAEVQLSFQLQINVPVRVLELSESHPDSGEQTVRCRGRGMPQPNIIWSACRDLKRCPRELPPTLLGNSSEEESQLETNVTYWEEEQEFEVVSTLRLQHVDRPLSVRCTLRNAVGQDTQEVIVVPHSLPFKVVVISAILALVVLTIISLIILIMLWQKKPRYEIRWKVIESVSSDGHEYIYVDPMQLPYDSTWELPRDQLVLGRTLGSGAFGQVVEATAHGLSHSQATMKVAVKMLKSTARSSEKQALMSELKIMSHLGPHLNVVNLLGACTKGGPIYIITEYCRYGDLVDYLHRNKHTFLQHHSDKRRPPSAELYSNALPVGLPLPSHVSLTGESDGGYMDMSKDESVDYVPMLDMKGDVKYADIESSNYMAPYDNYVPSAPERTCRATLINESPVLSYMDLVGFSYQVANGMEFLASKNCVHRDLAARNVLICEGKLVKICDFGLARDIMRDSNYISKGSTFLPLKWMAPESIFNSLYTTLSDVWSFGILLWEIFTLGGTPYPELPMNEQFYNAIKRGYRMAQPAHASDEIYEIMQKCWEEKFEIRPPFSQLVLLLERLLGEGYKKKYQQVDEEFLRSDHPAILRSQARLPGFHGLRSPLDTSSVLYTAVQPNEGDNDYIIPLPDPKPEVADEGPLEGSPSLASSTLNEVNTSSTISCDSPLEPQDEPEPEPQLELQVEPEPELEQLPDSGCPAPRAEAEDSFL", "assay": "Inhibition of recombinant human PDGFRbeta (557 to end residues) at 1 uM using poly[Glu:Tyr] (4:1) as substrate measured after 40 mins in presence of [gamma33P]ATP by scintillation counting method relative to control"}, "[11]": {"target": "[Pyruvate dehydrogenase (acetyl-transferring)] kinase isozyme 2, mitochondrial (Homo sapiens) (UniProt Q15119)", "assay": "Inhibition of human PDHK2 at 1 uM by radiometric method relative to control", "method_in_brief": "as §2"}, "Homo sapiens [12]": {"species_on_record": "Homo sapiens", "assay": "Inhibition of recombinant full-length human pkb-alpha S478G mutant at 1 uM using GRPRTSSFAEGKK as substrate measured after 40 mins in presence of [gamma33P]ATP by scintillation counting method relative to control"}, "Homo sapiens [13]": {"species_on_record": "Homo sapiens", "assay": "Inhibition of recombinant human DDR1 V833L mutant (492 to end residues) at 1 uM using KKKSPGEYVNIEFG as substrate measured after 40 mins in presence of [gamma33P]ATP by scintillation counting method relative to control"}, "[14]": {"target": "Tyrosine-protein kinase Fes/Fps (Homo sapiens) (UniProt P07332)", "assay": "Inhibition of recombinant human FES (2 to end residues) at 1 uM using poly(Glu, Tyr) 4:1 as substrate measured after 40 mins in presence of [gamma33P]ATP by scintillation counting method relative to control"}, "[15]": {"target": "Serine/threonine-protein kinase ICK (Homo sapiens) (UniProt Q9UPZ9)", "assay": "Inhibition of recombinant human ICK (1 to 312 residues) at 1 uM using RRRFRPASPLRGPPK as substrate measured after 40 mins in presence of [gamma33P]ATP by scintillation counting method relative to control"}, "[16]": {"target": "Insulin receptor-related protein (Homo sapiens) (UniProt P14616)", "assay": "Inhibition of recombinant human IRR (943 to 1266 residues) at 1 uM using myelin basic protein as substrate measured after 40 mins in presence of [gamma33P]ATP by scintillation counting method relative to control"}, "[17]": {"target": "Serine/threonine-protein kinase 32B (Homo sapiens) (UniProt Q9NY57)", "sequence (Q9NY57 whole entry)": "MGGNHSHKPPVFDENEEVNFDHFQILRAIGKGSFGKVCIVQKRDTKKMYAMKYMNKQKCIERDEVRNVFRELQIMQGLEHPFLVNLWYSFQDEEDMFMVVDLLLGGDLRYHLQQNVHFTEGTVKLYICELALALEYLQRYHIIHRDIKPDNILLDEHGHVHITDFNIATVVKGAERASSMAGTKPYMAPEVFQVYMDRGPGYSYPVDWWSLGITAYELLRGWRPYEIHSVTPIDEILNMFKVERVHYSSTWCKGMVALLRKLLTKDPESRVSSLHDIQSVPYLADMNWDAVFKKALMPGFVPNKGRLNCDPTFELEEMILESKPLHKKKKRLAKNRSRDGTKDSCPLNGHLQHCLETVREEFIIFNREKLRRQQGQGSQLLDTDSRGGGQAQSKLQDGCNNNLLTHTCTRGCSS", "assay": "Inhibition of recombinant full-length human STK32B at 1 uM using casein as substrate measured after 120 mins in presence of [gamma33P]ATP by scintillation counting method relative to control"}, "[18]": {"target": "Serine/threonine-protein kinase tousled-like 2 (Homo sapiens) (UniProt Q86UE8)", "assay": "Inhibition of human TLK2 (387 to end residues) at 1 uM using casein as substrate measured after 40 mins in presence of [gamma33P]ATP by scintillation counting method relative to control", "method_in_brief": "as §2"}, "[19]": {"target": "Dual specificity mitogen-activated protein kinase kinase 2 (Homo sapiens) (UniProt P36507)", "assay": "Inhibition of recombinant full-length human MEK2 at 1 uM using unactive […] as substrate measured after 40 mins in presence of [gamma33P]ATP by scintillation counting method relative to control"}, "[20]": {"target": "Wee1-like protein kinase 2 (Homo sapiens) (UniProt P0C1S8)", "sequence (P0C1S8 whole entry, looked up)": "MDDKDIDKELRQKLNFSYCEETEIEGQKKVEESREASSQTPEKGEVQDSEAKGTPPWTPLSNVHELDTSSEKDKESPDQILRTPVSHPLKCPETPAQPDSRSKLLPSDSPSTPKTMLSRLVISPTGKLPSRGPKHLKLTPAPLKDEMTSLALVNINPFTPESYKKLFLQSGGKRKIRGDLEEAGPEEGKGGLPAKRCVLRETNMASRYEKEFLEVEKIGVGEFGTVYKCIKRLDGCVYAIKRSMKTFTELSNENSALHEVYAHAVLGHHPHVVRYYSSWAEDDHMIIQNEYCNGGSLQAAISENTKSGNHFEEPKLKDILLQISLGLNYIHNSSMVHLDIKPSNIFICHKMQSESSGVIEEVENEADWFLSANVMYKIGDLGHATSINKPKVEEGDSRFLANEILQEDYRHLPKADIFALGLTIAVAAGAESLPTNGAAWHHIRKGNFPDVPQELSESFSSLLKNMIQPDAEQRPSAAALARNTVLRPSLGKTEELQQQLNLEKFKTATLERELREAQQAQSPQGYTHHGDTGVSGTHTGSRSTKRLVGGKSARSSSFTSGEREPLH", "assay": "Inhibition of recombinant full-length human Wee1B at 1 uM using LSNLYHQGKFLQTFCGSPLYRRR as substrate measured after 120 mins in presence of [gamma33P]ATP by scintillation counting method relative to control"}, "[21]": {"target": "Phosphatidylinositol 5-phosphate 4-kinase type-2 alpha (Homo sapiens) (UniProt P48426)", "assay": "Inhibition of recombinant full-length human PIP4K2alpha at 1 uM using phosphatidylinositol 5-phosphate as substrate measured after 40 mins by HTRF assay relative to control"}, "[22]": {"target": "3-phosphoinositide-dependent protein kinase 1 (Homo sapiens) (UniProt O15530)", "assay": "Inhibition of recombinant human PDK1 (52 to end residues) at 1 uM using PDKtide as substrate measured after 40 mins in presence of [gamma33P]ATP by scintillation counting method relative to control"}},
  "note": "Activity calls are given as the source filed them. The rule behind the calls is not given here.",
  "data": [
    {"smiles": "CN(C)C(=O)c1cc2cnc(Nc3ccc(NC(=O)CCCCCCCN=C=S)cc3)nc2n1C1CCCC1", "values": [
      {"measurement": "Activity", "setting": "A549", "value": 1.76, "unit": "%"},
      {"measurement": "Activity", "setting": "NCI-H1299 [1]", "value": 4.51, "unit": "%"},
      {"measurement": "TGI", "setting": "NCI-H1299 [2]", "value": "Dose-dependent effect"},
      {"measurement": "Activity", "setting": "NCI-H1299 [3]", "value": "Active"},
      {"measurement": "inhibition", "setting": "[4]", "value": 61, "unit": "%"},
      {"measurement": "inhibition", "setting": "[5]", "value": -1, "unit": "%"},
      {"measurement": "inhibition", "setting": "[6]", "value": 63, "unit": "%"},
      {"measurement": "inhibition", "setting": "[7]", "value": 14, "unit": "%"},
      {"measurement": "inhibition", "setting": "[8]", "value": 2, "unit": "%"},
      {"measurement": "inhibition", "setting": "[9]", "value": 90, "unit": "%"},
      {"measurement": "inhibition", "setting": "[10]", "value": 2, "unit": "%"},
      {"measurement": "inhibition", "setting": "[11]", "value": -10, "unit": "%"},
      {"measurement": "inhibition", "setting": "Homo sapiens [12]", "value": 5, "unit": "%"},
      {"measurement": "inhibition", "setting": "Homo sapiens [13]", "value": 47, "unit": "%"},
      {"measurement": "inhibition", "setting": "[14]", "value": 7, "unit": "%"},
      {"measurement": "inhibition", "setting": "[15]", "value": 38, "unit": "%"},
      {"measurement": "inhibition", "setting": "[16]", "value": 3, "unit": "%"},
      {"measurement": "inhibition", "setting": "[17]", "value": 49, "unit": "%"},
      {"measurement": "inhibition", "setting": "[18]", "value": 8, "unit": "%"},
      {"measurement": "inhibition", "setting": "[19]", "value": 8, "unit": "%"},
      {"measurement": "inhibition", "setting": "[20]", "value": -1, "unit": "%"},
      {"measurement": "inhibition", "setting": "[21]", "value": 0, "unit": "%"},
      {"measurement": "inhibition", "setting": "[22]", "value": 1, "unit": "%"}
    ]}
  ]
}
